STK33 inh: human STK33 kinase inhibition. inhibition, % at 10 µM. purified STK33, MBP phosphorylation, ADP-Glo luminescence. Q9BYT3. 0.073% of 320,000 active;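 active = inhibition at or above 25%, using the most active replicate where run in duplicate; inactive = inhibition below 25%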
Target sequence (Q9BYT3 whole entry, looked up): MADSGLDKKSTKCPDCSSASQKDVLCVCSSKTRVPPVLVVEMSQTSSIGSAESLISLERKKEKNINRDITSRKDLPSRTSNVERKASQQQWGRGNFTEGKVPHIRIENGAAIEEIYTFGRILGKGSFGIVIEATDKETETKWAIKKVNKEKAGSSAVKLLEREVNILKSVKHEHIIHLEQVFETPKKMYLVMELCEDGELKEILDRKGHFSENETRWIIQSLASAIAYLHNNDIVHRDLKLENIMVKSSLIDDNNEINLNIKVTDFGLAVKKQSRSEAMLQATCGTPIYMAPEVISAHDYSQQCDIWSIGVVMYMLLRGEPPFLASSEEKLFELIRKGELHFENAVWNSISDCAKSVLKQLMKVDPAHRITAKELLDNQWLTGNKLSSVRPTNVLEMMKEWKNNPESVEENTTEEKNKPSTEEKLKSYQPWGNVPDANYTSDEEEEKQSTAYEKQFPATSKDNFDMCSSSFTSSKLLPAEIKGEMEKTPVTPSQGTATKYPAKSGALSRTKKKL
CDK5 inh: CDK5/p35 (human) kinase inhibition | Q00535+Q15078 | Recombinant CDK5/p35, ADP-Glo luminescence, 60 min | inhibition, % at 10 µM | 0.01% of 330,000 active;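 active = highest replicate inhibition of at least 50% and at least 75% of replicates reaching 50%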;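 also: plate controls were DMSO neutral control for no effect and GW8510 at 10 µM for full effect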
GSK3beta inhib: inhibitors of human GSK3beta kinase; activity score (negative = inhibition), % at 10 µM; P49841; 0.038% of 300,000 active; GST-GSK3beta kinase, ADP-Glo luminescence, 60 min; hits give low values;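 active = more than half of replicate wells score below -50%, meaning over 50% inhibition versus plate controls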;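 also: 0% = median DMSO wells and -100% = median GW8510 positive control wells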
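Test system: GST-tagged human GSK3beta kinase, cell-free; evaluation: activity score scaled between in-plate DMSO and GW8510 controls; measured by: ADP-Glo luminescence; incubation: 60 min reaction, RT; benchmarks: DMSO and 20 µM GW8510; reagent: peptide substrate plus 25 µM ATP (final); medium: Tris/MgCl2 kinase buffer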
GSK3 alpha inh: inhibitors of human GSK-3 alpha kinase; inhibition, % at 10 µM; 0.1% of 320,000 active; AID 2650; P49840; ADP-Glo luminescence, 60 min;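 active = more than half of replicates show inhibition above 20%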;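 also: GST-tagged GSK-3 alpha with peptide substrate and 25 µM ATP; 0% = DMSO neutral wells and 100% = GW8510 positive control wells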
* marks the source's active call; other numbers are inactive results; · = no result shown. Only some compounds are listed: those with a hit (about 0.16% of all), similar ones and a draw of the others.

SMILES | STK33 inh | CDK5 inh | GSK3beta inhib | GSK3 alpha inh
Oc1ccc(/C=N/n2c(-c3ccccc3)n[nH]c2=S)cc1 | 34* | 7 | -2 | 6
COc1ccccc1Nc1nc(NCCCN(C)C)nc(N)c1[N+](=O)[O-] | 7 | 1 | -83* | 95*
O=C(O)c1ccc(N=Cc2c(O)ccc3oc4c(c23)CCCC4)cc1 | 46* | 1 | 1 | 7
CCOC(=O)C1CCCC12Nc1cccc3cccc(c13)N2 (configuration not stated) | · | 2 | · | ·
CC(C)=CCC/C(C)=C/CNC(=O)C[C@H]1C[C@H](C(=O)N2CCOCC2)[C@@]2(CCC3CCCC3)c3[nH]c4cc(CCC(=O)N(C)C)ccc4c3CCN2C1=O | · | 1 | · | ·
C[C@H]1CN([C@@H](C)CO)C(=O)c2cccc(NC(=O)c3cnccn3)c2O[C@@H]1CN(C)S(=O)(=O)c1ccc(F)cc1 | 0 | 3 | · | 55*
CN(Cc1c(C(=O)N/N=C/c2ccc(O)cc2)nnn1-c1nonc1N)C1CCCCC1 | -1 | 0 | 0 | 60*
N#Cc1c(-c2ccccc2)nc(-c2ccncc2)[nH]c1=O | 11 | 0 | -3 | ·
COC(=O)c1ccc(Cn2cnc3c(Cl)ncnc32)cc1 | · | 0 | · | ·
O=C(Nc1nc2ccccc2[nH]1)c1ccc(Br)o1 | 60* | 2 | -1 | 0
O=C(CN1C(=O)C2CC=CCC2C1=O)Nc1nc(-c2ccc(F)c(F)c2)cs1 (configuration not stated) | -3 | 1 | · | -1
N#C/C(=C/C=C/c1ccccc1)C(=O)Nc1ccccc1 | 16* | -2 | · | 0
CNC1(C)[C@H]2CC[C@H](C2)C1(C)C (some centres not stated) | · | 1 | · | ·
COc1cc(/C=C/C(=O)CC(=O)/C=C/c2ccc(O)c(OC)c2)ccc1O | 64* | 2 | -2 | -1
O=C(Nc1cccc(-c2cn3cccnc3n2)c1)c1ccco1 | 9 | -2 | -8 | -2
Fc1ccc(CSc2nnc(-c3ccncc3)o2)cc1 | 1 | 0 | -54* | 13
CSc1nc(NCC(C)O)c2c3c(sc2n1)CN(C)CC3 (configuration not stated) | 4 | 2 | -54* | 48
COc1cc(OC)cc(C(=O)NNC(=O)c2ccccn2)c1 | -1 | -1 | 0 | -2
CSc1nc2sc3c(c2c(=O)[nH]1)CCC(C)C3 (configuration not stated) | 0 | 0 | -6 | -3
CC1CCc2c(sc3nn[nH]c(=O)c23)C1 (configuration not stated) | 3 | 1 | -28 | 52*
COc1cccc(/C=C2/CCC(CN(C)C)C2=O)c1 (configuration not stated) | · | 10 | · | ·
CC(=O)c1cc(-c2ccc(F)cc2)n(CCC(=O)Nc2cc(C)[nH]n2)c1C | 0 | 0 | 1 | 56*
O=c1c(Br)ccc(Br)cc1Br | · | -1 | · | ·
Nc1nonc1-n1nnc(C(=O)N/N=C/c2ccccc2F)c1CN1CCc2ccccc21 | 1 | -5 | -50* | 0
O=C(CN1CCN(C(C(=O)Nc2cc(C(F)(F)F)ccc2Cl)c2ccccc2)CC1)NC1CC1 (configuration not stated) | · | -1 | · | ·
SMILES | STK33 inh | CDK5 inh | GSK3beta inhib | GSK3 alpha inh
CCOc1cccc(-c2c(C(=O)N/N=C(\C)c3cccnc3)nnn2-c2nonc2N)c1 | 0 | 4 | 0 | 52*
CCn1c2ccccc2c2cc(/C=N/O)ccc21 | -1 | 6 | -23 | -1
Cc1ccc(S(=O)(=O)N2C[C@@H]3[C@H]4CC[C@H](C4)[C@@H]3[C@@H](C)[C@H]2c2ccco2)cc1 | · | -1 | · | ·
Cc1cc(C(C#N)c2ccccc2F)n2ncnc2n1 (configuration not stated) | -1 | 4 | 0 | 55*
Nc1c(SCCC(=O)O)ccc2c1C(=O)c1ccccc1C2=O | 14 | 4 | 0 | 10
COc1cc(/C=C/C(=O)O)ccc1O | 7 | -1 | -2 | 2
COc1ccc(-c2ncncc2-c2ccc(OC)c(OC)c2)c(O)c1 | 0 | 3 | 3 | 52*
COc1cc(/C=C/C(=O)/C=C(O)/C=C/c2ccc(O)c(OC)c2)ccc1O | 61* | 2 | · | 2
CC(C)N1CCc2c(sc(NC(=O)CN3C(=O)c4ccccc4C3=O)c2C(N)=O)C1 | 0 | -1 | 6 | -4
COc1ccc(C(=O)c2cc(OC)c(OC)c(OC)c2)cc1OC | · | 0 | · | ·
COC(=O)c1ccccc1NC(=O)N1CCN(C/C=C/c2ccccc2)CC1 | 32* | -1 | 3 | -1
N#Cc1c(-c2ccc(Cl)cc2)c(-c2ccc(Cl)cc2)nn(CCO)c1=O | · | -1 | · | ·
C#CCOCCOCCOCCNc1nc(N2CCN(C(=O)CCCCCCCCCCNC(=O)[C@H]([C@@H](C)CC)n3cc(CCCCN=C(N)N)nn3)CC2)nc(N2CCN(C(=O)CCCCCCCCCCNC(=O)[C@H](CCCN=C(N)N)n3cc(C[C@@H](C)CC)nn3)CC2)n1 | 31* | · | · | -14
O=C(Nc1cc(C(=O)Nc2ccccc2C(=O)O)cc(C(=O)Nc2ccccc2C(=O)O)c1)c1ccccc1 | 49* | -6 | 3 | 1
O=c1c2ccccc2sc2ccc(NCCCN3CCOCC3)cc12 | 57* | -2 | -3 | 9
CCCCCCCCCCCCCCCC[n+]1cccc2ccccc21 | 50* | 3 | · | 23
COc1cc(OC)c(N(C)S(=O)(=O)c2cccc(C(=O)OCC(=O)N(C)Cc3ccccc3)c2)cc1Cl | · | -3 | · | ·
Cc1ccc(NC(=O)COC(=O)c2cc(Cl)ccc2Cl)c(Br)c1 | 26* | -1 | 0 | 10
Nc1nc(Nc2cccc(Cl)c2)nc(NCc2ccco2)c1[N+](=O)[O-] | 2 | 0 | -3 | 11
Nc1c(N(CCCO)C(=O)CCCN2C(=O)c3cccc4cccc(c34)C2=O)c(=O)[nH]c(=O)n1Cc1ccccc1 | · | 1 | · | ·
C#CCOCCOCCOCCNc1nc(N2CCN(C(=O)CCCCCCCCCCNC(=O)[C@H](CO)n3cc(CCCCCN)nn3)CC2)nc(N2CCN(C(=O)CCCCCCCCCCNC(=O)[C@H](CCCN=C(N)N)n3cc(C[C@@H](C)CC)nn3)CC2)n1 | 21 | · | · | 24
CC(C)C(=O)Nc1cccc(COc2ccccc2CN(Cc2ccccc2)C(=O)OC(C)(C)C)c1 | · | -2 | · | ·
Nc1nc(NCC2CCCO2)nc(NCC2CCCO2)c1[N+](=O)[O-] (configuration not stated) | 0 | -2 | 0 | 52*
CCN1C(=O)CC(c2ccccc2)N(C2CCCC2)c2nc(Nc3ccc(C(=O)NC4CCN(C)CC4)cc3OC)ncc21 (configuration not stated) | 47* | 2 | · | 6
Cc1ccc(-c2nn(CCC(=O)O)cc2/C=C\C(=O)c2ccc(Br)cc2)cc1 | 36* | -3 | 0 | 6
SMILES | STK33 inh | CDK5 inh | GSK3beta inhib | GSK3 alpha inh
CCOC(=O)[C@H]1[C@H]2COc3cc(OC)ccc3[C@@H]2N2C(=O)[C@@H](CO)NC(=O)[C@@]12C | 1 | · | · | -1
Nc1nc(Nc2cccc(Cl)c2)nc(NCCO)c1[N+](=O)[O-] | 9 | 58* | -50* | 73*
Cc1ccc2nc(C(F)(F)F)c(C#N)c(N)c2c1 | 0 | 95* | -4 | 0
CCC1(C)NC(=O)N(CC(=O)Nc2sc3c(c2C(N)=O)CCC3)C1=O (configuration not stated) | 2 | 7 | -33 | 58*
C#CCOCCOCCOCCNc1nc(N2CCN(C(=O)CCCCCCCCCCNC(=O)[C@H](CCCN=C(N)N)n3cc(C[C@@H](C)CC)nn3)CC2)nc(N2CCN(C(=O)CCCCCCCCCCNC(=O)[C@@H]([C@H](C)CC)n3cc(CCCCCN)nn3)CC2)n1 | 27* | · | · | 15
COc1ccc(C(=O)O/N=C(\N)c2ccccn2)cc1 | 37* | 47 | -40 | 51*
O=S1(=O)c2ccc(Br)cc2N2CC[C@H](C2)N1Cc1ccc(Cl)cc1 | · | -6 | · | ·
Oc1ccc(-c2nnc(SCc3ccccc3)o2)cc1 | -1 | 3 | · | 19
CC(=O)N1CCc2c(sc(NC(=O)CN3C(=O)CCC3=O)c2C(N)=O)C1 | 0 | 12 | -79* | 93*
O=C(COc1ccccc1[N+](=O)[O-])N/N=C/c1ccc(O)cc1 | · | 0 | -51* | ·
O=c1c(-c2c(O)cc(O)c3c2O[C@H](c2ccc(O)cc2)CC3)c(-c2ccc(O)cc2)oc2cc(O)cc(O)c12 | 25* | -1 | · | 1
O=C(CSC(=O)c1ccccc1)Nc1ccccc1F | -1 | 1 | · | 0

Screening results from PubChem.
